Measurements published in ChEMBL document CHEMBL1122845, “Inhibitors of blood platelet aggregation. Effects of some 1,2-benzisothiazol-3-ones on platelet responsiveness to adenosine diphosphate and collagen” (J Med Chem, 1985).
pIC50: −log10 of the molar value. Where “and” joins values, the source holds several entries; their conditions need not be identical. Equal values may be shown once.

Assays:
Rattus norvegicus [1] = test: The compound was tested ex vivo at a dose of 0.15 mmol/kg for ADP induced platelet aggregation in rat; format: functional
Procedure, shortened: (§1)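 Fasted male rats (~200 g) or guinea pigs (~300 g), n=5-10, dosed orally (5 mL/kg) in 1% methylcellulose; methylcellulose alone as control. Killed with CO2 after 2 h. Vena cava blood citrated (102 mM rat, 129 mM guinea pig); PRP adjusted to 800000/µL (rat) or 500000/µL (guinea pig). EC25 for first-phase ADP aggregation (max 8 µM) interpolated from two 2-fold-spaced ADP levels. Dose ratio = treated/control mean EC25; Student's t-test. Some groups tested as pooled PRP.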

Rattus norvegicus [2] = test: The compound was tested ex vivo at a dose of 0.15 mmol/kg for collagen induced platelet aggregation in rat; format: functional
Procedure, shortened: (§2)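 Male rats (~200 g) or guinea pigs (~300 g), overnight fasted, n=5-10, received compound orally in 1% methylcellulose (5 mL/kg); vehicle-only controls. After 2 h, CO2 kill and vena cava blood into citrate (102 mM rat, 129 mM guinea pig). PRP set to 800000/µL (rat) or 500000/µL (guinea pig). Collagen EC50 (response of 50 mm; max 50 µg/mL) interpolated from a log plot. Dose ratio = treated/control mean EC50; t-test. Pooled PRP sometimes used.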

Cavia porcellus [3] = test: The compound was tested ex vivo at a dose of 0.15 mmol/kg for ADP induced platelet aggregation in guinea pig; format: functional; procedure, shortened: as §1
Cavia porcellus [4] = test: The compound was tested ex vivo at a dose of 0.15 mmol/kg for collagen induced platelet aggregation in guinea pig; format: functional; procedure, shortened: as §2
Homo sapiens [5] = species: Homo sapiens; test: In vitro inhibitory activity against human platelet aggregation in the presence of Adenosine diphosphate; format: functional
Procedure, shortened: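 Human citrated PRP, platelet count adjusted to 350000/µL with autologous platelet-poor plasma. 90 µL PRP preincubated 3 min at 37 °C with compound or saline (DMF vehicle where needed), stirred at 1100 rpm. ADP chosen per preparation to give a clear first-phase response (typically 1 µM). Photometric read-out: maximum rise in light transmission within 1 min. IC50 determined.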

Rattus norvegicus [6] = test: The compound was tested ex vivo at a dose of 0.3 mmol/kg for collagen induced platelet aggregation in rat; format: functional; procedure, shortened: as §2
Homo sapiens [7] = species: Homo sapiens; test: (§3) In vitro inhibitory activity against human platelet aggregation in the presence of collagen; format: functional
Procedure, shortened: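 Aggregation measured photometrically in human citrated PRP (350000 platelets/µL, stirred at 1100 rpm). Compound or saline preincubated 3 min at 37 °C. Collagen at a just-maximal level chosen for each sample (typically 0.7-1.4 µg/mL). Maximum increase in light transmission measured. IC50 = concentration giving 50% inhibition.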

Cavia porcellus [8] = test: Ex vivo inhibition of collagen induced guinea pig platelet aggregation following 0.08 mmol/kg administration.; format: functional; procedure, shortened: as §2
Cavia porcellus [9] = test: Ex vivo inhibition of ADP induced guinea pig platelet aggregation following 0.08 mmol/kg administration.; format: functional; procedure, shortened: as §1
Rattus norvegicus [10] = test: The compound was tested ex vivo at a dose of 0.15 mmol/kg for ADP induced platelet aggregation in rat
Rattus norvegicus [11] = test: The compound was tested at a dose of 0.15 mmol/kg ex vivo for collagen induced platelet aggregation in rat; format: functional; procedure, shortened: as §2
Cavia porcellus [12] = species: Cavia porcellus; test: The compound was tested ex vivo for collagen induced platelet aggregation in guinea pig; format: functional; procedure, shortened: as §2
Cavia porcellus [13] = species: Cavia porcellus; test: The compound was tested ex vivo for ADP induced platelet aggregation in guinea pig; format: functional; procedure, shortened: as §1
Cavia porcellus [14] = test: The compound was tested ex vivo at a dose of 0.08 mmol/kg for collagen induced platelet aggregation in guinea pig; format: functional; procedure, shortened: as §2
Cavia porcellus [15] = test: The compound was tested ex vivo at a dose of 0.08 mmol/kg for ADP induced platelet aggregation in guinea pig; format: functional; procedure, shortened: as §1
Rattus norvegicus [16] = test: The compound was tested ex vivo at a dose of 0.08 mmol/kg for collagen induced platelet aggregation in rat; format: functional; procedure, shortened: as §2
Rattus norvegicus [17] = test: The compound was tested ex vivo at a dose of 0.08 mmol/kg for ADP induced platelet aggregation in rat; format: functional; procedure, shortened: as §1
Cavia porcellus [18] = test: The compound was tested ex vivo at a dose of 0.04 mmol/kg for collagen induced platelet aggregation in guinea pig; format: functional; procedure, shortened: as §2
Cavia porcellus [19] = test: The compound was tested ex vivo at a dose of 0.04 mmol/kg for ADP induced platelet aggregation in guinea pig; format: functional; procedure, shortened: as §1
Cavia porcellus [20] = test: The compound was tested ex vivo fat a dose of 0.15 mmol/kg for collagen induced platelet aggregation in guinea pig; format: functional; procedure, shortened: as §2
Homo sapiens [21] = species: Homo sapiens; test: as §3; format: functional, organism-based
Cavia porcellus [22] = test: The compound was tested at a dose of 0.08 mmol/kg ex vivo for collagen induced platelet aggregation in guinea pig; format: functional; procedure, shortened: as §2
Rattus norvegicus [23] = test: The compound was tested ex vivo at a dose of 0.3 mmol/kg for ADP induced platelet aggregation in rat; format: functional; procedure, shortened: as §1
Rattus norvegicus [24] = species: Rattus norvegicus; test: The compound was tested ex vivo for ADP induced platelet aggregation in rat; format: functional; procedure, shortened: as §1
Rattus norvegicus [25] = species: Rattus norvegicus; test: The compound was tested ex vivo for collagen induced platelet aggregation in rat; format: functional; procedure, shortened: as §2

CN(CCn1sc2ccccc2c1=O)c1ccccc1
Activity (Rattus norvegicus [1]): 1 | Activity (Rattus norvegicus [2]): 1.1

COc1cc2sn(CCN3CCCCC3)c(=O)c2cc1OC
Activity (Rattus norvegicus [1]): 1.1 | Activity (Cavia porcellus [3]): 1.9 | collagen EC50 dose ratio (treated/control) (Cavia porcellus [4]): 7.3 | Activity (Rattus norvegicus [2]): 2.2

O=c1c2ccccc2sn1CCc1ccccn1
pIC50 (Homo sapiens [5]): 4.70 | Activity (Rattus norvegicus [6]): 0.7 | pIC50 (Homo sapiens [7]): 4.92

COc1cc(OC)c2c(=O)n(CCN3CCCCC3)sc2c1
Activity (Cavia porcellus [8]): >10 | Activity (Cavia porcellus [9]): >27

Cc1cc2sn(CCN3CC4CCC(CC4)C3)c(=O)c2cc1C
Activity (Rattus norvegicus [1]): 1.3 | Activity (Rattus norvegicus [10]): 1 | Activity (Cavia porcellus [4]): 0.7 | Activity (Rattus norvegicus [11]): 1

COc1cc2sn(CCCCCCN3CC4CCC(CC4)C3)c(=O)c2cc1OC
collagen EC50 dose ratio (treated/control) (Cavia porcellus [12]): 2 | Activity (Cavia porcellus [13]): 1.1

Cc1cc(C)c2c(=O)n(CCN3CCCC3)sc2c1
Activity (Cavia porcellus [14]): > 23 | Activity (Cavia porcellus [15]): > 32 | Activity (Cavia porcellus [8]): >23 | Activity (Cavia porcellus [9]): >32

COc1cc(OC)c2c(=O)n(CCN3CCCC3)sc2c1
Activity (Cavia porcellus [8]): >31 | Activity (Cavia porcellus [9]): 4.6

O=c1c2ccccc2sn1CCN1CCCCC1
Activity (Cavia porcellus [8]): 5 | Activity (Rattus norvegicus [16]): 4 | Activity (Rattus norvegicus [17]): 1.7 | Activity (Cavia porcellus [9]): 1.4

CCN(CC)CCn1sc2cc(C)cc(C)c2c1=O
Dose ratio (treated/control collagen EC50) (Cavia porcellus [18]): >17 | Activity (Cavia porcellus [19]): 2.2

O=c1c2ccccc2sn1-c1ccccn1
Activity (Rattus norvegicus [6]): 0.9

O=c1c2cc(Cl)c(Cl)cc2sn1CCN1CCCC1
Activity (Rattus norvegicus [1]): 1.4 | Activity (Rattus norvegicus [2]): 1.8

O=c1c2ccccc2sn1CCCCCN1CCCCC1
Activity (Cavia porcellus [8]): 1.1 | Activity (Cavia porcellus [9]): 1.3

Cc1cc(C)c2c(=O)n(CCc3ccccn3)sc2c1
Dose ratio (treated/control collagen EC50) (Cavia porcellus [18]): 1.6 | Activity (Cavia porcellus [19]): 1

Cc1cc2sn(CCN3CCCC3)c(=O)c2cc1C
Activity (Rattus norvegicus [1]): 1.4 | Activity (Cavia porcellus [3]): 1.9 | Activity (Cavia porcellus [4]): > 10 | Activity (Rattus norvegicus [2]): 2.7

O=c1c2ccccc2sn1CCN1CC2CCC(CC2)C1
Activity (Rattus norvegicus [1]): 1.6 | Activity (Cavia porcellus [3]): 1.1 | Activity (Cavia porcellus [20]): 1.7 | Activity (Rattus norvegicus [2]): 2.2

COc1cc2sn(CCCN3CC4CCC(CC4)C3)c(=O)c2cc1OC
Activity (Cavia porcellus [8]): 1.6 | Activity (Cavia porcellus [9]): 0.9

O=c1c2ccccc2sn1CCCN1CCOCC1
Activity (Cavia porcellus [8]): 2.5 | Activity (Cavia porcellus [9]): 1.3

COc1cc2sn(CCCCN3CC4CCC(CC4)C3)c(=O)c2cc1OC
Activity (Cavia porcellus [8]): 5.4 | pIC50 (Homo sapiens [5]): 4.00 | Activity (Rattus norvegicus [16]): 2.4 | pIC50 (Homo sapiens [21]): 4.80 | Activity (Rattus norvegicus [17]): 1.4 | Activity (Cavia porcellus [9]): 2.6

O=c1c2ccccc2sn1CCCCN1CCCC1
Activity (Cavia porcellus [8]): 1.9 | Activity (Cavia porcellus [9]): 1.4

COc1cc2sn(CCN3CCCC3)c(=O)c2cc1OC
Activity (Rattus norvegicus [1]): 1.1 | Activity (Rattus norvegicus [2]): 1.8

Cc1cc(C)c2c(=O)n(CCN3CCCCC3)sc2c1
Activity (Cavia porcellus [8]): >21 | Activity (Cavia porcellus [18]): >21 | Activity (Cavia porcellus [19]): 2.1 | Activity (Cavia porcellus [9]): >24

COc1cc2sn(CCCc3ccccn3)c(=O)c2cc1OC
Activity (Cavia porcellus [3]): 2.4 | collagen EC50 dose ratio (treated/control) (Cavia porcellus [4]): >27

COc1cc2sn(CCCCCN3CC4CCC(CC4)C3)c(=O)c2cc1OC
collagen EC50 dose ratio (treated/control) (Cavia porcellus [12]): 4.1 | Activity (Cavia porcellus [13]): 1.7

CCCCCn1sc2ccccc2c1=O
Activity (Rattus norvegicus [6]): 1.2

O=c1c2ccccc2sn1CCO
Activity (Rattus norvegicus [6]): 1.3

COc1cc2sn(CCCCc3ccccn3)c(=O)c2cc1OC
Activity (Cavia porcellus [3]): 2.4 | collagen EC50 dose ratio (treated/control) (Cavia porcellus [4]): 2.7

Cc1cc(C)c2c(=O)n(CCCN3CCCCC3)sc2c1
Activity (Cavia porcellus [22]): 6.7 | Activity (Cavia porcellus [9]): 1.4

O=c1c2ccccc2sn1CCCCN1CCOCC1
Activity (Cavia porcellus [8]): 2.4 | Activity (Cavia porcellus [9]): 1.1

Cc1cc(C)c2c(=O)n(CCCCN3CC4CCC(CC4)C3)sc2c1
Dose ratio (treated/control collagen EC50) (Cavia porcellus [18]): 1.1 | Activity (Cavia porcellus [19]): 0.8

O=c1c2cc(Cl)c(Cl)cc2sn1CCN1CCCCC1
Activity (Rattus norvegicus [1]): 1.2 | Activity (Rattus norvegicus [2]): 1.5

CCN(CC)CCn1sc2cc(Cl)c(Cl)cc2c1=O
Activity (Rattus norvegicus [1]): 0.8 | Activity (Rattus norvegicus [6]): 6.5 | Activity (Rattus norvegicus [23]): 1.2 | Activity (Rattus norvegicus [2]): 2.1

O=c1c2ccccc2sn1CCCN1CCCC1
Activity (Cavia porcellus [8]): 6.2 | Activity (Cavia porcellus [9]): 2

COc1cc2sn(CCCCN3CCCCC3)c(=O)c2cc1OC
Activity (Cavia porcellus [8]): 1.6 | Activity (Cavia porcellus [9]): 1.1

Cc1cc2sn(CCc3ccccn3)c(=O)c2cc1C
Activity (Cavia porcellus [3]): 0.9 | collagen EC50 dose ratio (treated/control) (Cavia porcellus [4]): 0.8

CCN(CC)CCn1sc2cc(C)cc(C)c2c1=O.O=S(=O)(O)c1ccc2ccccc2c1
collagen EC50 dose ratio (treated/control) (Cavia porcellus [12]): >36 | Activity (Cavia porcellus [13]): 2.8

O=c1c2cc(Cl)c(Cl)cc2sn1CCc1ccccn1
Activity (Rattus norvegicus [1]): 1 | Activity (Rattus norvegicus [2]): 1

O=c1c2ccccc2sn1-c1ccccc1
Activity (Rattus norvegicus [1]): 0.9 | Activity (Rattus norvegicus [2]): 1.1

O=c1c2ccccc2sn1CCN1CCOCC1
Activity (Rattus norvegicus [1]): 1 | Activity (Rattus norvegicus [2]): 1

CCN(CC)CCn1sc2ccccc2c1=O
Activity (Rattus norvegicus [1]): 1.3 | Activity (Rattus norvegicus [2]): 2.6

COc1cc2sn(CCc3ccccn3)c(=O)c2cc1OC
Activity (Rattus norvegicus [1]): 1.8 | Activity (Cavia porcellus [3]): 1.1 | collagen EC50 dose ratio (treated/control) (Cavia porcellus [4]): 1.5 | Activity (Rattus norvegicus [2]): 2.8

CC(=O)Oc1ccccc1C(=O)O [ASPIRIN]
pIC50 (Homo sapiens [5]): < 3.00 | pIC50 (Homo sapiens [21]): 4.17 | Activity (Cavia porcellus [13]): 1 | Activity (Rattus norvegicus [24]): 1.1 and 1 | Activity (Rattus norvegicus [25]): 1.5 and 1.8

O=c1c2ccccc2sn1CCCN1CCCCC1
Activity (Cavia porcellus [8]): >26 | Activity (Rattus norvegicus [16]): 2.4 | pIC50 (Homo sapiens [7]): 4.77 | Activity (Rattus norvegicus [17]): 1 | Activity (Cavia porcellus [9]): 3.7

O=c1c2ccccc2sn1CCCCN1CCCCC1
Activity (Cavia porcellus [8]): 3.4 | Activity (Cavia porcellus [9]): 1.1

O=c1c2ccccc2sn1CCCN1CC2CCC(CC2)C1
Activity (Cavia porcellus [8]): 1.8 | Activity (Cavia porcellus [9]): 1.2

COc1cc2sn(CCCN3CCCCC3)c(=O)c2cc1OC
Activity (Cavia porcellus [22]): 2.5 | Activity (Cavia porcellus [9]): 1.1

O=c1[nH]sc2ccccc12
pIC50 (Homo sapiens [5]): < 3.70 | Activity (Rattus norvegicus [6]): 1 | pIC50 (Homo sapiens [7]): 4.47

O=c1c2cc(Cl)c(Cl)cc2sn1CCN1CC2CCC(CC2)C1
Activity (Rattus norvegicus [6]): 1

O=c1c2ccccc2sn1CCCCN1CC2CCC(CC2)C1
Activity (Cavia porcellus [8]): 4.1 | Activity (Cavia porcellus [9]): 1.6
